As usually defined, the IC50 is the concentration that gives 50% inhibition. Read a high IC50 as weaker potency.

We go through 21 compounds from ChEMBL document CHEMBL1154662, “alphavbeta3 Integrin-targeting Arg-Gly-Asp (RGD) peptidomimetics containing oligoethylene glycol (OEG) spacers” (J Med Chem, 2009).

The structures appear in SMILES notation. Calls of active or inactive are those of the source. No cut-off for these calls is given here.

One test is filed under the species Homo sapiens. Description: Selectivity index, ratio of IC50 for human integrin alpha2b beta3 receptor to IC50 for human integrin alphav beta3 receptor.
The target of another test is Integrin alpha-V/beta-3 (Homo sapiens, UniProt P05106+P06756). The test can be described thus: Inhibition of human integrin alphav beta3 receptor by biotinylated vitronectin competitive binding assay. The class given is protein-complex assay. Put shortly: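 Placenta-derived human αvβ3 adsorbed at 500 ng/mL in Tris buffer (2 mM CaCl2, 1 mM MgCl2 and MnCl2, pH 7.5), 1 h RT, then blocked with 1% albumin. Incubated 30 min with excess biotinylated vitronectin plus graded compound. Bound ligand detected with anti-biotin–alkaline phosphatase and p-nitrophenyl phosphate at 405 nm. IC50 taken from pooled dose-response curves of at least two experiments.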

The target of test [1] is Integrin alpha-IIb/beta-3 (Homo sapiens, UniProt P05106+P08514). The test can be described thus: Inhibition of human integrin alpha2b beta3 receptor by fibrinogen competitive binding assay. The class given is protein-complex assay. Put shortly: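 Platelet αIIbβ3, affinity-purified, adsorbed at 1 μg/mL in Tris buffer (2 mM CaCl2, 1 mM MgCl2 and MnCl2, pH 7.5) for 1 h at room temperature, then blocked with 1% albumin. Exposed 30 min to excess biotinylated fibrinogen with varied compound levels. Detection used anti-biotin–alkaline phosphatase and p-nitrophenyl phosphate, read at 405 nm. IC50 derived from at least two pooled dose-response experiments.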

In the next test the test system is HOP. Description: Inhibition of HOP cell adhesion on vitronectin coated plate by colorimetric method. Particulars: Homo sapiens. The class given is functional, cell-based. An outline of the steps:
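HOP cells (bone marrow stromal, second subculture) preincubated 1 h at 37 °C with compound (10-4 to 10-12 M final) in serum-free IMDM, then 100 μL of 32000 cells/mL seeded on wells coated with human plasma vitronectin (5 μg/mL); adhesion 30 min at 37 °C. Adherent cells read via p-nitrophenyl N-acetyl β-D-glucosaminide hydrolysis, 405 nm. Expressed as absorbance ratio to untreated cells; ≥2 experiments, n = 6 wells.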

Consider `Nc1cc(C[C@H](NS(=O)(=O)c2cccc(C(F)(F)F)c2)C(=O)O)ccc1OCCCCNC1=NCCCN1`, for which the Ratio IC50 in the test filed under Homo sapiens came to 126.

As for `Cc1ccnc(NCCCCOc2ccc(C[C@H](NS(=O)(=O)c3cccc(C(F)(F)F)c3)C(=O)O)cc2NC(=O)COCCOCCOCCOCCOCCOCCN)c1`, the results for the IC50 (at Integrin alpha-V/beta-3; in test [1]) were 0.8 nM and 38 nM, respectively. For the same compound, the Ratio IC50 in the test listed under Homo sapiens amounted to 47.

Turning to `Nc1cc(C[C@H](NS(=O)(=O)c2cccc(C(F)(F)F)c2)C(=O)O)ccc1OCCCCc1ccc2c(n1)NCCC2`, the IC50 at Integrin alpha-V/beta-3 worked out at 1.1 nM; in test [1], 355 nM. In addition, the Ratio IC50 in the test listed under Homo sapiens is 323.

`N=C(N)NCCCOc1ccc(C[C@H](NS(=O)(=O)c2cccc(C(F)(F)F)c2)C(=O)O)cc1N`: the Ratio IC50 in the test filed under Homo sapiens came out at 3.5.

Turning to `NCCCOc1ccc(C[C@H](NS(=O)(=O)c2cccc(C(F)(F)F)c2)C(=O)O)cc1N`, the IC50 is 138 nM at Integrin alpha-V/beta-3 and 429 nM in test [1]. In addition, in the test listed under Homo sapiens, the Ratio IC50 amounted to 3.1.

Consider `NCCCCOc1ccc(C[C@H](NS(=O)(=O)c2cccc(C(F)(F)F)c2)C(=O)O)cc1N`, for which the IC50 turned out to be 428 nM on Integrin alpha-V/beta-3 and 154 nM in test [1]. In addition, the Ratio IC50 in the test listed under Homo sapiens worked out at 0.35.

As for `Cc1cccc(NCCCCOc2ccc(C[C@H](NS(=O)(=O)c3cccc(C(F)(F)F)c3)C(=O)O)cc2N)n1`, the values for the half-inhibitory concentration (IC50) (at Integrin alpha-V/beta-3; in test [1]) were 1.7 nM and 121 nM, respectively. For the same compound, the Ratio IC50 in the test listed under Homo sapiens is 71.

Consider `CC(=O)Nc1cc(C[C@H](NS(=O)(=O)c2cccc(C(F)(F)F)c2)C(=O)O)ccc1OCCCCNc1cc(C)ccn1`, for which the figures for the half-inhibitory concentration (IC50) (at Integrin alpha-V/beta-3; in test [1]) were 0.7 nM and 38 nM, respectively. For the same compound, in the test filed under Homo sapiens, the Ratio IC50 amounted to 54.

In the case of `COCCOCCOCCOCC(=O)Nc1cc(C[C@H](NS(=O)(=O)c2cccc(C(F)(F)F)c2)C(=O)O)ccc1OCCCCNc1cc(C)ccn1`, the figures for the IC50 (at Integrin alpha-V/beta-3; in test [1]) were 0.5 nM and 61 nM, respectively. Further, the Ratio IC50 in the test listed under Homo sapiens was found to be 122.

Take `Nc1cc(C[C@H](NS(=O)(=O)c2cccc(C(F)(F)F)c2)C(=O)O)ccc1OCCCNC1=NCCCN1`: the Ratio IC50 in the test listed under Homo sapiens is 5.5.

As to `Nc1cc(C[C@H](NS(=O)(=O)c2cccc(C(F)(F)F)c2)C(=O)O)ccc1OCCCCN=C1NCCCN1`, the IC50 is 0.8 nM at Integrin alpha-V/beta-3 and 101 nM in test [1].

For `Cc1ccnc(NCCCCOc2ccc(C[C@H](NS(=O)(=O)c3cccc(C(F)(F)F)c3)C(=O)O)cc2N)c1`, the values for the IC50 (on Integrin alpha-V/beta-3; in test [1]) were 0.6 nM and 106 nM, respectively. Moreover, the result in the test on HOP was Active. In the test listed under Homo sapiens, the Ratio IC50 turned out to be 177.

On to `CC(=O)Nc1cc(C[C@H](NS(=O)(=O)c2cccc(C(F)(F)F)c2)C(=O)O)ccc1OCCCc1ccc2c(n1)NCCC2`, for which the values for the IC50 (on Integrin alpha-V/beta-3; in test [1]) were 0.6 nM and 71 nM, respectively. In addition, in the test with HOP, the result was Active. Also, the Ratio IC50 in the test filed under Homo sapiens is 118.

With `N=C(N)NCCC[C@H](NC(=O)CN)C(=O)NCC(=O)N[C@@H](CC(=O)O)C(=O)N[C@@H](CO)C(=O)O`, the outcome with HOP was Active.

As for `Cc1ccnc(NCCCCOc2ccc(C[C@H](NS(=O)(=O)c3cccc(C(F)(F)F)c3)C(=O)O)cc2NC(=O)COCCOCCOCCN)c1`, the IC50 at Integrin alpha-V/beta-3 came out at 0.9 nM; in test [1] it was 28 nM. Further, the Ratio IC50 in the test listed under Homo sapiens came out at 31.

For `Nc1cc(C[C@H](NS(=O)(=O)c2cccc(C(F)(F)F)c2)C(=O)O)ccc1OCCCCNc1ccccn1`, the IC50 on Integrin alpha-V/beta-3 is 1.4 nM; in test [1], 70 nM. The Ratio IC50 in the test listed under Homo sapiens was found to be 50.

Regarding `Nc1cc(C[C@H](NS(=O)(=O)c2cccc(C(F)(F)F)c2)C(=O)O)ccc1OCCCN=C1NCCCN1`, the IC50 on Integrin alpha-V/beta-3 is 3.9 nM; in test [1], 21.3 nM.

Consider `Nc1cc(C[C@H](NS(=O)(=O)c2cccc(C(F)(F)F)c2)C(=O)O)ccc1OCCCc1ccc2c(n1)NCCC2`, for which the half-inhibitory concentration (IC50) was determined as 0.1 nM on Integrin alpha-V/beta-3 and 141 nM in test [1]. Further, the Ratio IC50 in the test listed under Homo sapiens is 1410.

`Nc1cc(C[C@H](NS(=O)(=O)c2cccc(C(F)(F)F)c2)C(=O)O)ccc1OCCCNc1ccccn1`: the IC50 at Integrin alpha-V/beta-3 is 1.2 nM; in test [1], 36 nM. The Ratio IC50 in the test listed under Homo sapiens is 30.

Take `N=C(N)NCCCCOc1ccc(C[C@H](NS(=O)(=O)c2cccc(C(F)(F)F)c2)C(=O)O)cc1N`: the results for the IC50 (at Integrin alpha-V/beta-3; in test [1]) were 1.7 nM and 7.3 nM, respectively. Further, in the test filed under Homo sapiens, the Ratio IC50 was 4.3.

With `NC(N)=NCCCOc1ccc(C[C@H](NS(=O)(=O)c2cccc(C(F)(F)F)c2)C(=O)O)cc1N`, the 50% inhibitory concentration (IC50) at Integrin alpha-V/beta-3 worked out at 7.6 nM; in test [1], 27 nM.
